{"source": "ChEMBL document CHEMBL5096231", "about": "“Covalently Conjugated NOD2/TLR7 Agonists Are Potent and Versatile Immune Potentiators” (J Med Chem, 2022)", "key": {"[1]": {"assay": "Induction of activation of human CD56+ CD3- NK cells co-cultured with human PBMC cells assessed as increase in CD107a expression at 1 uM incubated for 24 hrs by flow cytometry analysis (reference value: 1.5%)", "format": "functional, Natural killer cell"}, "[2]": {"assay": "Cytotoxicity against human PBMC cells assessed as reduction in metabolic activity at 10 uM incubated for 18 hrs by MTS assay", "format": "toxicity, cell-based", "in_short": "(§1)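 Cells (HEK-Blue NOD2, RAW-Blue or freshly isolated human PBMCs) seeded in duplicate and exposed to 10 μM compound or 0.1% DMSO vehicle for 18 h at 37 °C, 5% CO2. Metabolic activity then measured by CellTiter 96 AQueous One (MTS) assay.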"}, "[3]": {"assay": "Cytotoxicity against HEK-Blue hNOD2 cells assessed as reduction in metabolic activity at 10 uM incubated for 18 hrs by MTS assay", "format": "toxicity, cell-based", "conditions": "human, hek-blue hnod2, 18 h", "in_short": "as §1"}, "[4]": {"assay": "Induction of activation of human CD56+ CD3- NK cells co-cultured with human PBMC cells assessed as increase in CD69 expression at 1 uM incubated for 24 hrs by flow cytometry analysis (reference value: 2.7%)", "format": "functional, Natural killer cell"}, "[5]": {"assay": "(§2) Induction of mouse ovalbumin specific CD4+ T cell activation assessed as increase in CD25 expression at 1 uM preincubated for 18 hrs with mouse BDMC cells in presence of ovalbumin followed by washout and further coincubated with CD4+ T cells and measured after 72 hrs by flow cytometry analysis (reference value: 10.9%)", "format": "functional, CD4+ve Th", "in_short": "(§3)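 C57BL/6 BMDCs (GM-CSF 7 days, >90% CD11c+) pulsed 18 h with 1 μM compound, LPS 1 μg/mL or 0.1% DMSO plus OVA 50 μg/mL, washed. 1 × 10^4 BMDCs cocultured 72 h with 5 × 10^4 CFSE-labelled OT-II CD4+ or OT-I CD8+ T cells. Flow: live Thy1.2+ CD4+ or CD8+ cells scored as CD25+ CFSElow. Duplicates of two experiments.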"}, "[6]": {"assay": "Cytotoxicity against mouse RAW-Blue cells assessed as reduction in metabolic activity at 10 uM incubated for 18 hrs by MTS assay", "format": "toxicity, cell-based", "in_short": "as §1"}, "PBMC": {"test_system": "PBMC", "assay": "Immunostimulatory activity in human PBMC cells assessed as increase in IL-8 production at 1 uM incubated for 18 hrs by flow cytometry analysis", "format": "functional, cell-based", "in_short": "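PBMCs at 1 × 10^6 cells/mL treated with compound (1 μM), LPS (1 μg/mL) or 0.1% DMSO vehicle; cell-free supernatants collected after 18 h at 37 °C, 5% CO2. Cytokines quantified by human inflammatory cytokine bead array on flow cytometry with recombinant standard curves. Four independent experiments, mean ± SEM.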"}, "[7]": {"assay": "as §2, with “specific CD8-positive” for “specific CD4+”, “value: 12.6%)” for “value: 10.9%)”", "format": "functional", "in_short": "as §3"}, "[8]": {"assay": "Induction of activation of human CD56+ CD3- NK cells co-cultured with human PBMC cells assessed as increase in IFN-gamma expression at 1 uM incubated for 24 hrs by flow cytometry analysis (reference value: 0.04%)", "format": "functional, Natural killer cell"}}, "note": "Activity calls are given as the source filed them. The rule behind the calls is not given here."}
{"smiles": "CCOC(=O)CC[C@@H](NC(=O)[C@@H](NC(=O)CNC(=O)/C=C/c1ccc(O)c(OC)c1)C(C)C)C(=O)OCC", "values": [{"measurement": "Activity", "setting": "[1]", "value": 1.1, "unit": "%"}, {"measurement": "Activity", "setting": "[2]", "value": "Non-Toxic"}, {"measurement": "Activity", "setting": "[3]", "value": "Non-Toxic"}, {"measurement": "Activity", "setting": "[4]", "value": 14, "unit": "%"}, {"measurement": "Activity", "setting": "[5]", "value": 12.6, "unit": "%"}, {"measurement": "Activity", "setting": "[6]", "value": "Non-Toxic"}, {"measurement": "Activity", "setting": "PBMC", "value": "Active"}, {"measurement": "Activity", "setting": "[7]", "value": 13.1, "unit": "%"}, {"measurement": "Activity", "setting": "[8]", "value": 1.4, "unit": "%"}]}
